Experimental data published in ChEMBL document CHEMBL4265927, “Systematic variation of the benzoylhydrazine moiety of the GluN2A selective NMDA receptor antagonist TCN-201” (Eur J Med Chem, 2018).
Calls of active or inactive are those of the source. The rule behind the calls is not given here.

Key:
Format in all cases: cell-based
[1] = Negative allosteric modulation of GluN1a/GluN2A receptor (unknown origin) expressed in Xenopus laevis oocytes assessed as inhibition of (S)-glutamate/glycine-induced channel current at 500 nM at -70 mV holding potential by two electrode voltage clamp based electrophysiology assay relative to control TCN-201; conditions: Homo sapiens
Method in brief: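 The screen ran on GluN1a/GluN2A oocytes (0.8 ng of each rat cRNA) by room-temperature TEVC in Mg2+-free Ba2+-Ringer, pH 7.4, with (S)-glutamate/glycine activation. Compounds were at 500 nM. Inhibition was normalized to that of the reference antagonist at 500 nM, tested in the same series of experiments. n is the number of independent oocytes.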

[2] = (§1) Negative allosteric modulation of GluN1a/GluN2A receptor (unknown origin) expressed in Xenopus laevis oocytes assessed as inhibition of (S)-glutamate/glycine-induced channel current at -70 mV holding potential in presence of 10 uM glycine by two electrode voltage clamp based electrophysiology assay; conditions: Homo sapiens
Method in brief: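 Rat wild-type GluN1a and GluN2A cRNA (0.8 ng each) injected into defolliculated oocytes. TEVC at room temperature in Mg2+-free Ba2+-Ringer (10 mM HEPES, 90 mM NaCl, 1 mM KCl, 1.5 mM BaCl2, pH 7.4). Compound was diluted from DMSO stock into (S)-glutamate/glycine agonist solution over a 1 nM–10 range. There were 5 oocytes per concentration. The logistic fit had minimal and maximal inhibition fixed at 0% and 100%.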

Homo sapiens [3] = organism: Homo sapiens; experiment: as §1, with “current at 200 nM at -70 mV” for “current at -70 mV”, “presence of 30 uM glycine” for “presence of 10 uM glycine”
Method in brief: (§2)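 Oocytes co-injected with 0.8 ng each of rat GluN1a and GluN2A cRNA were recorded by TEVC at room temperature in Mg2+-free Ba2+-Ringer, pH 7.4. Compound was fixed at 200 nM. Currents were evoked by (S)-glutamate with glycine at 1, 3, 10 and 30. There were 3 oocytes per glycine level. Mean inhibition was fitted linearly (y = a + b*x) to give intercept and slope.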

[4] = as §1, with “current at 200 nM at -70 mV” for “current at -70 mV”, “presence of 1 to 10 uM” for “presence of 10 uM”; conditions: Homo sapiens; method in brief: as §2
[5] = as §1, with “current at 200 nM at -70 mV” for “current at -70 mV”, “presence of 1 to 30 uM glycine” for “presence of 10 uM glycine”; conditions: Homo sapiens; method in brief: as §2
[6] = (§3) Negative allosteric modulation of GluN1a/GluN2A receptor (unknown origin) expressed in Xenopus laevis oocytes assessed as inhibition of (S)-glutamate/glycine-induced channel current at -70 mV holding potential in presence of 3 uM glycine by two electrode voltage clamp based electrophysiology assay; conditions: Homo sapiens
[7] = Negative allosteric modulation of GluN1a/GluN2B receptor (unknown origin) expressed in Xenopus laevis oocytes assessed as inhibition of (S)-glutamate/glycine-induced channel current at 10 uM at -70 mV holding potential by two electrode voltage clamp based electrophysiology assay; conditions: Homo sapiens
Method in brief: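 For selectivity, oocytes received 0.8 ng GluN1a plus 0.8 ng GluN2B rat cRNA. TEVC was at room temperature in Mg2+-free Ba2+-Ringer, pH 7.4, with (S)-glutamate/glycine stimulation. Compounds were at 10 µM, giving 0.1% DMSO in the test solution. There were 4–5 oocytes per compound.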

Homo sapiens [8] = organism: Homo sapiens; experiment: as §3, with “current at 200 nM at -70 mV” for “current at -70 mV”, “presence of 1 to 3 uM” for “presence of 3 uM”; method in brief: as §2

Question: Which Ratio [1] does the source give for O=C(NNCc1ccccc1)c1ccc(CNS(=O)(=O)c2ccc(F)c(Cl)c2)cc1 here?
Answer: Its Ratio is 0.73.

Question: Which IC50 [2] does the source give for O=C(NNC(=O)c1ccc(CNS(=O)(=O)c2cccc(Br)c2)cc1)c1ccccc1 here?
Answer: The IC50 was 204 nM.

Question: With O=C(NNC(=O)c1ccc[nH]1)c1ccc(CNS(=O)(=O)c2ccc(F)c(Cl)c2)cc1 as the compound, how does the Ratio [1] read?
Answer: The Ratio was 1.2.

Question: With O=C(Cc1ccccc1)NNC(=O)c1ccc(CNS(=O)(=O)c2ccc(F)c(Cl)c2)cc1 as the compound, how does the Ratio [1] read?
Answer: The Ratio was 0.64.

Question: With O=C(NNC(=O)c1ccc2ccccc2c1)c1ccc(CNS(=O)(=O)c2ccc(F)c(Cl)c2)cc1 as the compound, how does the Ratio [1] read?
Answer: Its Ratio is 0.44.

Question: Which inhibition (Homo sapiens [3]) does the source give for Cc1ncc(CNC(=O)c2cnc(CNS(=O)(=O)c3ccc(F)c(F)c3)c(C)n2)s1 here?
Answer: Its inhibition is “Active”.

Question: And the inhibition [4]?
Answer: Its inhibition is “Active”.

Question: What about the inhibition [5] of the same compound?
Answer: The inhibition was “Active”.

Question: And the IC50 [6]?
Answer: The IC50 was 198 nM.

Question: Which Ratio [1] does the source give for O=C(NNS(=O)(=O)c1ccccc1)c1ccc(CNS(=O)(=O)c2ccc(F)c(Cl)c2)cc1 here?
Answer: The Ratio was 0.58.

Question: For CC(C(O)c1ccc(O)cc1)N1CCC(Cc2ccccc2)CC1 (configuration not stated), which inhibition [7] is on record?
Answer: The inhibition was “inactive”.

Question: For O=C(O)CCC(=O)NNC(=O)c1ccc(CNS(=O)(=O)c2ccc(F)c(Cl)c2)cc1, which Ratio [1] is on record?
Answer: The Ratio was 0.3.

Question: With O=C(NNC(=O)c1cc2ccccc2[nH]1)c1ccc(CNS(=O)(=O)c2ccc(F)c(Cl)c2)cc1 as the compound, how does the Ratio [1] read?
Answer: Its Ratio is 1.28.

Question: Which inhibition [7] does the source give for O=C(NNC(=O)c1cccs1)c1ccc(CNS(=O)(=O)c2cccc(Br)c2)cc1 here?
Answer: The inhibition was “inactive”.

Question: What about the IC50 [2] of the same compound?
Answer: Its IC50 is 222 nM.

Question: And the inhibition [4]?
Answer: The inhibition was “Active”.

Question: And the inhibition [5]?
Answer: Its inhibition is “Active”.

Question: Which Ratio [1] does the source give for O=S(=O)(NCc1ccc(-c2nnc(-c3ccccc3)o2)cc1)c1ccc(F)c(Cl)c1 here?
Answer: The Ratio was 0.31.

Question: For O=C(NNC(=O)c1cc2ccccc2s1)c1ccc(CNS(=O)(=O)c2ccc(F)c(Cl)c2)cc1, which Ratio [1] is on record?
Answer: The Ratio was 0.58.

Question: Which results are given for O=C(NNC(=O)c1c[nH]c2ccccc12)c1ccc(CNS(=O)(=O)c2ccc(F)c(Cl)c2)cc1?
Answer: inhibition [7]: inactive; IC50 [2]: 216 nM; Ratio [1]: 1.33; inhibition [4]: Active; inhibition [5]: Active

Question: For O=C(NNC(=O)c1ccc(CNS(=O)(=O)c2ccc(F)c(Cl)c2)cc1)c1ccccc1, which inhibition [7] is on record?
Answer: Its inhibition is “inactive”.

Question: And the IC50 [2]?
Answer: Its IC50 is 512 nM.

Question: What about the inhibition (Homo sapiens [3]) of the same compound?
Answer: Its inhibition is “Active”.

Question: And the inhibition [4]?
Answer: Its inhibition is “Active”.

Question: What about the inhibition (Homo sapiens [8]) of the same compound?
Answer: Its inhibition is “inactive”.

Question: Which Ratio [1] does the source give for O=C(NNC(=O)c1ccco1)c1ccc(CNS(=O)(=O)c2ccc(F)c(Cl)c2)cc1 here?
Answer: The Ratio was 1.1.

Question: With O=C(NNC(=O)c1ccncn1)c1ccc(CNS(=O)(=O)c2ccc(F)c(Cl)c2)cc1 as the compound, how does the Ratio [1] read?
Answer: Its Ratio is 0.92.

Question: Which inhibition [7] does the source give for O=C(NNC(=O)c1cccs1)c1ccc(CNS(=O)(=O)c2ccc(F)c(Cl)c2)cc1 here?
Answer: The inhibition was “inactive”.

Question: What about the IC50 [2] of the same compound?
Answer: Its IC50 is 198 nM.

Question: What about the Ratio [1] of the same compound?
Answer: Its Ratio is 1.35.

Question: What about the inhibition [4] of the same compound?
Answer: Its inhibition is “Active”.

Question: What about the inhibition [5] of the same compound?
Answer: The inhibition was “Active”.

Question: Which Ratio [1] does the source give for O=C(NNC(=O)N1CCOCC1)c1ccc(CNS(=O)(=O)c2ccc(F)c(Cl)c2)cc1 here?
Answer: The Ratio was 0.52.
